Key:
[1] = target: T1, Glucocorticoid receptor (Homo sapiens, UniProt P04150); assay: Displacement of FITC-dexamethasone from human recombinant glucocorticoid receptor alpha by fluorescence polarization assay
T1 sequence (P04150 whole entry): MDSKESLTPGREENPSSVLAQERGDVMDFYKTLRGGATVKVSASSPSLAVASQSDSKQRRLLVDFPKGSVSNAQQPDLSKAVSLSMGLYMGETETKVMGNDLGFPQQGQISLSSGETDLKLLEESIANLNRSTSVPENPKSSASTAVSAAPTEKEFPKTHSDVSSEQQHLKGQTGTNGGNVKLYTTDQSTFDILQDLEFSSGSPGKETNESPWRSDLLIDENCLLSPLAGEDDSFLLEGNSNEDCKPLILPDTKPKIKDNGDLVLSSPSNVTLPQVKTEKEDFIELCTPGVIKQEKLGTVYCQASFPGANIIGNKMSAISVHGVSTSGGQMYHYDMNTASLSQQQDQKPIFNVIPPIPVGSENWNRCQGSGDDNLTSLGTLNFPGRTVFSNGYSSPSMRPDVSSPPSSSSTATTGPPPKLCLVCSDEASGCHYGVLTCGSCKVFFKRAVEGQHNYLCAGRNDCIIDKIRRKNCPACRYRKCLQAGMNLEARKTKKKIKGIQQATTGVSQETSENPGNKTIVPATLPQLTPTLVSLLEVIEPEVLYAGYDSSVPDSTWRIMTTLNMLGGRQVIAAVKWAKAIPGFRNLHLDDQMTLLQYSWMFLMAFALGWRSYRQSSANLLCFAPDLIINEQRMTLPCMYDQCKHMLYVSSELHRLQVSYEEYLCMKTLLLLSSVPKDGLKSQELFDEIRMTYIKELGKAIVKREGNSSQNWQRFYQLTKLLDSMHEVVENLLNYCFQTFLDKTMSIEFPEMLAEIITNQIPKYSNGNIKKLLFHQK

[2] = target: T1, Glucocorticoid receptor; assay: Transrepression activity at GR in PMA-stimulated human A549 cells assessed as inhibition of AP1 response element-induced luciferase reporter gene activity; type: cell-based
[3] = target: T2, Estrogen receptor (Homo sapiens, UniProt P03372); assay: Displacement of […] from estrogen receptor alpha by fluorescence polarization assay
T2 sequence (P03372 whole entry): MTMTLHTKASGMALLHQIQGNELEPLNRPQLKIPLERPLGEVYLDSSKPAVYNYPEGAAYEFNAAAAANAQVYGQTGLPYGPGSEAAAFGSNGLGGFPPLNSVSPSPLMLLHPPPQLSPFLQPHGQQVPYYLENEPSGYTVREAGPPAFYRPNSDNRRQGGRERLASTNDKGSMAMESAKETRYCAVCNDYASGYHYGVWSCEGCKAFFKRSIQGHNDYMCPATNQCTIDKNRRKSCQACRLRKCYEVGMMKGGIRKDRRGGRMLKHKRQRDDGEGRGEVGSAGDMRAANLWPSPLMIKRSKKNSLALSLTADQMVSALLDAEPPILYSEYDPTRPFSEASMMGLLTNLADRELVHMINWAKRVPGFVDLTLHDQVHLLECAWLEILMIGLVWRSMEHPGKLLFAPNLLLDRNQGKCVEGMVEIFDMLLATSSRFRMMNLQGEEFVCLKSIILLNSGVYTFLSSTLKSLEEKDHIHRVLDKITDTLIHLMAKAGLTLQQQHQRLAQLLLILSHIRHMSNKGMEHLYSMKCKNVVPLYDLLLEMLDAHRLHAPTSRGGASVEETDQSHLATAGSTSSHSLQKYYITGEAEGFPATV
In short: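 Fluorescence polarization competition binding: the test compound competes with a fluorescently labelled ligand for binding to the full-length receptor or its ligand-binding domain. IC50 is fitted from the polarization signal with a four-parameter logistic equation. Ki is derived by Cheng–Prusoff, Ki = IC50/(1 + ligand concentration/Kd). Values are means of duplicate experiments.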

[4] = target: T1, Glucocorticoid receptor; assay: Transrepression activity at GR in IL-1-beta-stimulated human A549 cells assessed as inhibition of NF-kappaB-dependent E-selectin transcription by luciferase reporter gene assay; type: cell-based
[5] = target: T1, Glucocorticoid receptor; assay: Agonist activity at GR ligand binding domain expressed in human NP1 cells assessed as glucocorticoid response element transactivation by GAL4 luciferase reporter gene assay; type: cell-based

Row | SMILES | Ki [1] [nM] | EC50 [2] [nM] | Ki [3] [nM] | EC50 [4] [nM] | EC50 [5] [nM]
1 | C[C@@]1(C(=O)Nc2nccs2)CC2c3ccccc3C1c1ccccc12 | 1.3 | 115 | 15000 |  | 
2 | C[C@@]1(C(=O)Nc2nccs2)CC2(C#N)c3ccccc3C1c1ccccc12 | 0.9 | 243 | 26300 | 19.4 | > 10000
